# Assay results collected from several papers.
# Protocols differ between the studies behind these lines.
# Target: Serine/threonine-protein kinase SIK2 (SIK2, Homo sapiens, UniProt Q9H0K1)
Structure (SMILES),test,conditions,remaining binding [%]
Nc1ncc2c(n1)-c1c([nH]c3ccc(C#CC4CC4)cc13)CCCC2,"binding, competition with immobilised ligand",1 µM,81
COc1ncc2cc3ccccc3nc2c1C#N,"cell-free assay, competition with immobilised ligand",5 µM,94
COc1cnc(Nc2cccc(S(N)(=O)=O)c2)nc1N1CCN(c2ccccc2)CC1,"binding, competition with immobilised ligand",1 µM,100
CN(C)c1nccc(-c2cnc3ncccn23)n1,binding,1 µM,100
O=S(=O)(NC1CCC(c2cc(F)ccc2F)(S(=O)(=O)c2ccc(Cl)cc2)CC1)C(F)(F)F (stereo not shown),"cell-free assay, competition with immobilised ligand",1 µM,100
c1cnn2ncc(-c3ccnc(N4CCC45COC5)n3)c2c1,binding,1 µM,96
O=C(c1ccc(Nc2nccc(-c3cc4ccccc4s3)n2)cc1)N1CCC(N2CCCC2)CC1,"binding, competition with immobilised ligand",1 µM,45
C[C@H]1CCN(c2nccc(-c3cnn4ncccc34)n2)C1,binding,1 µM,100
O=C(c1ccc(Nc2ncc(Cl)c(-c3ccc(Cl)s3)n2)cc1)N1CCC(N2CCCC2)CC1,"binding, competition with immobilised ligand",1 µM,21
CN(C)c1ncc(F)c(-c2cnn3ncccc23)n1,binding,1 µM,100
CNC(=O)c1ccc(Nc2ncc(C(F)(F)F)c(NCc3nccnc3N(C)S(C)(=O)=O)n2)cc1,"cell-free assay, competition with immobilised ligand",0.1 µM,100
N[C@H]1CCN(c2nccc(-c3cnn4ncccc34)n2)C1,binding,1 µM,87
COc1ccc2c(c1)O[C@@H](c1ccc(OC)c(OC)c1)C[C@H]2NC(=O)C1(c2ccc3c(c2)OC(F)(F)O3)CC1,"cell-free assay, competition with immobilised ligand",1 µM,95
CCN1CCN(Cc2ccc(C(=O)Nc3ccc(C)c(Oc4ccc5c(c4)CC(=O)N5)c3)cc2C(F)(F)F)CC1,"binding, competition with immobilised ligand",1 µM,80
CNCc1ccccc1-c1csc([C@H](C)Nc2nc(C)nc3cc(OC)c(OC)cc23)c1,"cell-free assay, competition with immobilised ligand",1 µM,100
O=C(c1ccc(Nc2ncc(Cl)c(-c3cc4ccccc4s3)n2)cc1)N1CCC(N2CCCC2)CC1,"binding, competition with immobilised ligand",1 µM,27
CN1CCN(c2cnc3c(C4CCN(C(=O)c5ccc(OC(F)(F)F)cc5N)CC4)ncnc3c2)CC1,"cell-free assay, competition with immobilised ligand",1 µM,100
CN(C)c1nccc(-c2cnn3ncccc23)n1,binding,1 µM,100
C[C@@H](c1cccc(C#N)c1)n1cc(Cl)cc(C(N)=O)c1=N,"cell-free assay, competition with immobilised ligand",1 µM,100
C=CC(=O)N1CCC(C(=O)NCC(=O)N2CCN(c3nc(-c4cnc(N)nc4C(F)F)nc(N4CCOCC4)n3)CC2)CC1,"binding, competition with immobilised ligand",1 µM,96
COc1cc(-c2cn(C3CCc4c(F)cccc4N(CC(F)(F)F)C3=O)nn2)ccc1-n1cnc(C)c1 (stereo not shown),"cell-free assay, competition with immobilised ligand",1 µM,100
O=C(Nc1c[nH]nc1C(=O)NC1CCNCC1)c1cc(F)cc(F)c1,"binding, competition with immobilised ligand",1 µM,100
